KCNQ1 inh: inhibitors of human KCNQ1 channel, primary screen, cell-based, thallium flux, high-throughput; Potassium voltage-gated channel subfamily KQT member 1 (Homo sapiens), P51787; CHO-K1 KCNQ1, FluxOR thallium flux fluorescence; active compounds read high; B-score at 10 µM; 1.3% of 310,000 active;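 active means compounds whose thallium flux B-score, printed positive for inhibition, exceeds three library SD while starting fluorescence stays within three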;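 further: channel opened by potassium depolarization with thallium stimulus after 20 min compound exposure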
KCNK3 block: human KCNK3 channel inhibitors, primary screen, CHO cells, FluxOR thallium flux, B-score. Potassium channel subfamily K member 3 (Homo sapiens), O14649. FluxOR fluorescence; active compounds read low. B-score at 10 µM. 0.84% of 340,000 active;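 active means B-score under library mean minus 4 SD, starting fluorescence ratio at most library mean plus 5 SD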;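 further: more negative B-score means stronger inhibition of thallium flux through KCNK3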
Target sequence (O14649 whole entry, looked up): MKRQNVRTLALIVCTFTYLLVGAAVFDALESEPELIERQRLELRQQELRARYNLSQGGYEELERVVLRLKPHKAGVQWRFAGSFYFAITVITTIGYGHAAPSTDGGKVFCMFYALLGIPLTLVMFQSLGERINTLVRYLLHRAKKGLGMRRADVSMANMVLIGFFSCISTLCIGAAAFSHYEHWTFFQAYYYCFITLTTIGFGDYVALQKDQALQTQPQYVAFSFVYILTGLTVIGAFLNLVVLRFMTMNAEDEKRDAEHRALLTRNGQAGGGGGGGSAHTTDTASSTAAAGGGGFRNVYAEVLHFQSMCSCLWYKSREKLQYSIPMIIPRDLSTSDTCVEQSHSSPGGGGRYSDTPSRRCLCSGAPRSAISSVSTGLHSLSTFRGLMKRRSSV
Kir21 block: inhibitors of mouse Kir2.1 inward-rectifier potassium channel | Inward rectifier potassium channel 2 (Mus musculus), P35561 | HEK293-Kir2.1, FluxOR thallium flux fluorescence; active compounds read low | B-score at 10 µM | 0.85% of 310,000 active;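 active means fluorescence ratio B-score at or below minus 3 SD of library scores, with starting-brightness B-score within 2 SD, cut at about -4.2 in these data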;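 further: channel flux triggered by added potassium and thallium sulfate stimulus; B-score of peak minus minimum fluorescence over baseline after thallium stimulus; more negative B-score means stronger Kir2.1 block with less thallium influx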
hERG rescue: hERG rescue from dofetilide block, primary screen, cell-based, CHO-hERG, FluxOR thallium flux, dofetilide IC70; 0.51% of 310,000 active; AID 1511, 2009; activation (rescue from dofetilide block), less the hit threshold, % at 10 µM; Voltage-gated inwardly rectifying potassium channel KCNH2 (Homo sapiens), Q12809; dofetilide IC70 present;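 active means activation above the mean of controls blocked by dofetilide plus 5 SD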;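 further: thallium influx through hERG after potassium depolarization seen as dye fluorescence rise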
KCNQ1 pot: potentiators or activators of KCNQ1 channel, primary screen, cell-based, thallium flux, high-throughput; 0.35% of 310,000 active; Potassium voltage-gated channel subfamily KQT member 1 (Homo sapiens), P51787; CHO-K1 KCNQ1, thallium flux FluxOR fluorescence; active compounds read high; B-score at 10 µM; AID 2648, 2010;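 active means fluorescence ratio B-score, a plate-corrected score, at least three library SD, with initial intensity B-score within 5 SD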
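Schedule – 37 °C overnight plating, 90-min dark dye load, 20-min compound pretreatment · System – stable KCNQ1 CHO-K1 line · Probe or stimulus – thallium- and potassium-containing depolarizing buffer · Measured by – kinetic FluxOR fluorescence, 10 s baseline plus 110 s post-stimulus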
KCNK9 inh: KCNK9 potassium channel inhibitors, primary screen, HEK293 cells, thallium flux. 1.2% of 310,000 active. AID 488922, 2010. B-score at 10 µM. Potassium channel subfamily K member 9 (Homo sapiens), Q9NPC2. FluxOR thallium flux fluorescence; active compounds read low;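 active means ratio B-score over 3 SD below the library mean, with starting fluorescence within 5 SD of its mean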;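 further: negative B-score means less thallium flux so channel inhibition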
KCNK3 confirm: retest of human KCNK3 channel inhibitors, confirmation, CHO cells, FluxOR thallium flux, triplicate. shares compounds with KCNK3 block. FluxOR fluorescence; 0% buffer, 100% carvedilol maximal block. ratio percent of control, % at 10 µM. 99% of 2,400 active. AID 651638, 2012;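 active means ratio percent of control, averaged over triplicates, above buffer control mean plus 5 SD, cut at about 64% in these data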;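 further: ratio is the fluorescence rise from min to max over baseline after thallium stimulus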
KCNK3 uninduced: thallium flux inhibition in non-induced cells, primary screen, counter-screen for KCNK3 inhibitor project, cell-based, non-induced KCNK3 line, FluxOR thallium, triplicate. shares compounds with KCNK3 block. non-induced KCNK3 parental cells; active compounds read low. thallium flux ratio (lower = more inhibition) at 10 µM. 40% of 2,400 active. AID 651747, 2012;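 active means thallium flux ratio, averaged over three wells, more than 5 SD below the buffer control mean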;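 further: host cells are CHO cells without KCNK3 induction; ratio is peak minus trough fluorescence over baseline then normalized to buffer controls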
Starred values were filed as active, the others as inactive; i = inactive; / = no result shown. Sampled rows, rich in hits. Any-hit rate of the full collection: about 3.8%.

SMILES | KCNQ1 inh | KCNK3 block | Kir21 block | hERG rescue | KCNQ1 pot | KCNK9 inh | KCNK3 confirm | KCNK3 uninduced
CCN(CC)CCNC(=O)c1ccc(NC(=O)c2cn(-c3ccc(F)cc3)nc2-c2cccc(OC)c2)cc1 | 11* | -9* | -5.5* | -17 | i | i | 111* | 0.15*
O=C(Nc1ccc2nc(-c3ccco3)[nH]c2c1)c1ccco1 | i | -8.9* | -0.34 | -15 | i | i | 140* | i
CCN(CC)S(=O)(=O)c1cc(NC(=O)CCn2[nH]c(=O)ccc2=O)ccc1C | / | i | / | / | / | / | / | /
COC(=O)c1ccc(COc2ccc(/C=N/O)cc2)o1 | i | i | 0.57 | -20 | i | i | / | /
CCOC(=O)Cc1nn(Cc2ccccc2)c(=O)c2ccccc12 | i | -9.9* | -1.8 | -15 | i | i | 109* | 0.15*
CC1=C(C(=O)OCc2ccccc2)C(c2ccccc2Br)NC(=O)N1 (stereo not drawn) | i | i | -0.03 | -6 | i | i | / | /
Cc1sc2ncnc(N3CCN(Cc4ccccc4)CC3)c2c1-c1ccccc1 | i | -9.6* | 0.05 | -13 | 57* | i | 112* | 0.16*
CSc1ccc(C2Nc3cccc4cccc(c34)N2)cc1 | 6* | -8.8* | -1.2 | -11 | i | i | 112* | i
CCC1CCCCN1S(=O)(=O)c1ccc(NC(=O)c2ccncc2)cc1 (stereo not drawn) | i | -10* | 0.18 | -6 | i | i | 121* | i
COC(=O)C(C)Sc1nc2ccsc2c(=O)n1Cc1ccccc1 (stereo not drawn) | i | -9.4* | -0.24 | -14 | i | i | 94* | i
O=C(CCN1CCc2ccccc21)c1ccc2c(c1)OCCO2 | i | i | 0.86 | -8 | i | i | / | /
Cc1ccc(C)c(N2CCN(S(=O)(=O)c3cccc4cccnc34)CC2)c1 | i | -9.9* | -1.6 | -10 | i | i | 116* | 0.15*
O=C(Nc1nc2c(F)cccc2s1)c1ccco1 | i | i | -0.93 | -7 | i | i | / | /
CCCCOc1ccc2ccccc2c1C=O | i | -15* | -0.47 | -4 | i | i | 129* | i
CNC(=O)c1nn(C)c(=O)[nH]c1=O | / | i | / | / | / | / | / | /
O=C(Nc1ccc(OC(=O)c2cccs2)cc1)c1ccco1 | i | i | 1.2 | -3 | i | i | / | /
COc1ccc(Br)cc1CNC(=O)c1ccc2c(c1)N(C)CCS2 | i | -10* | -1.8 | -14 | i | i | 106* | i
Cc1ccc(COn2c(-c3ccc(Cl)cc3)nc3ccc([N+](=O)[O-])cc32)cc1 | i | i | 0.21 | -7 | i | i | / | /
CCOc1ccc(Br)cc1S(=O)(=O)N1CCSC1 | i | -9* | -5* | -1 | i | i | 88* | i
COc1ccc(Cl)cc1-n1c(=S)sc2c(=O)[nH]c(SCC(=O)C(C)(C)C)nc21 | i | -9* | -0.21 | -16 | i | i | 88* | 0.14*
COc1ccc(Cn2c(/C=C/c3ccccc3)nc3ccccc32)cc1 | i | -9.5* | 0.02 | -8 | i | -6.8* | 101* | 0.15*
O=C(C(=Cc1ccccc1)CN1CCCCC1)c1ccccc1 | / | i | / | / | / | / | / | /
O=S(=O)(c1ccccc1)N1CCN=C1SCc1c(F)cccc1Cl | i | -11* | -0.23 | -19 | i | i | 121* | 0.14*
C=CCNCc1ccccc1[N+](=O)[O-] | i | i | 0.14 | 1 | i | i | / | /
COCc1cc(C)nc(SCc2ccc(Br)cc2)c1C#N | i | -11* | 0.14 | -8 | i | i | 106* | i
SMILES | KCNQ1 inh | KCNK3 block | Kir21 block | hERG rescue | KCNQ1 pot | KCNK9 inh | KCNK3 confirm | KCNK3 uninduced
CSc1nc(N2CCN(Cc3ccc4c(c3)OCO4)CC2)c2ccccc2n1 | i | -13* | -0.2 | -10 | i | i | 112* | i
CC(C)CCNCC1OCc2ccccc2CO1 | i | i | -0.16 | -4 | i | i | / | /
O=C(Nc1nc(-c2ccccc2)cs1)c1cccc([N+](=O)[O-])c1 | i | i | 3.5 | -10 | i | i | / | /
O=C(Cn1cc(C(F)(F)F)ccc1=O)OCC(=O)c1ccc[nH]1 | / | i | / | / | / | / | / | /
O=C(CCl)N(c1ccccc1)c1c[nH]c2ccccc12 | i | i | -0.22 | -3 | i | i | / | /
CCOC(=O)c1c(CSCc2ccccc2)oc2ccc(O)c(CN(C)C)c12 | i | -9.3* | -2.8 | -29 | i | i | 123* | i
Brc1ccc(-c2noc(COc3ccc4ccccc4c3)n2)o1 | i | -9.1* | -3.4 | -12 | i | i | 102* | i
COc1cc(/C=C2\SC(=S)N(Nc3ccccc3)C2=O)ccc1O | i | i | -0.83 | -4 | i | i | / | /
Cc1cccc(-n2c(SCc3ccc([N+](=O)[O-])cc3)nnc2-c2c[nH]c3ccccc23)c1 | i | -11* | -0.27 | -18 | i | i | 108* | 0.15*
CCN1CCN(S(=O)(=O)c2ccc(Cl)c(C(=O)N(CCc3ccccc3)Cc3ccccc3)c2)CC1 | / | i | / | / | / | / | / | /
COc1ccc(NC(=O)c2cc3ccccc3cc2OC)cc1 | i | -11* | 0.85 | -9 | i | i | 112* | i
COc1ccc(C)cc1NC(=O)c1ccc(S(=O)(=O)N2CCCCC2)cc1 | i | -9.7* | 1.1 | -13 | i | i | 106* | 0.16*
Cc1cc2c(NC(=O)Nc3ccccc3)cccc2nn1 | i | i | 0.76 | -3 | i | i | / | /
